The source made the active and inactive calls. The calls are words filed in the database; no cut-off is given here.
How the values were obtained:
[1] = Antiproliferative activity against human HFF cells assessed as cell proliferation at 100 uM incubated for 3 to 4 days in presence of 1 uM pantothenate by SYBR assay
[2] = Selectivity index, ratio of IC50 for human HFF cells to IC50 for Plasmodium falciparum in presence of 1 uM pantothenate; type: toxicity; details: HFF cells versus Plasmodium falciparum, read-out: Ratio IC50
Method in brief: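 HFF cells grown 3-4 days in RPMI 1640 with 10% bovine calf serum and antibiotics, with compound up to 200 μM; SYBR Safe-based read-out. Selectivity index = HFF IC50 divided by P. falciparum IC50 at 1 μM pantothenate. Where HFF inhibition stayed below 50%, 200 μM (or 100 μM) was used as the HFF value to set limits.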

Plasmodium falciparum [3] = assay: Antiplasmodial activity against ring stage Plasmodium falciparum 3D7 infected in human erythrocytes assessed as inhibition of parasite growth incubated for 96 hrs in presence of 1 uM pantothenate by SYBR Green I dye based fluorescence assay; type: functional, organism-based; details: 3D7, Erythrocyte
Method in brief: (§1)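 P. falciparum 3D7 ring stages at 0.5% parasitemia and 1% hematocrit in Albumax II medium. Where specified, 100 μM sodium pantothenate was added. Incubation 96 h, then freeze-thaw and SYBR Safe lysis-buffer fluorescence. Chloroquine 0.25-25 μM served as zero-proliferation control. Experiments in triplicate; 100 μM pantothenate data from two experiments.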

[4] = Antiproliferative activity against human HFF cells assessed as cell proliferation at 200 uM incubated for 3 to 4 days in presence of 1 uM pantothenate by SYBR assay
[5] = Metabolic stability in mouse liver microsomes assessed as half life at 1 uM in presence or absence of NADPH regenerating system by LC-MS analysis; type: ADME, Microsome
Method in brief: (§2)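 Stability in mouse or human liver microsomes was measured with and without an NADPH-regenerating system, giving in vitro t1/2 and intrinsic clearance in μL/min/mg protein.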

Plasmodium falciparum [6] = assay: Antiplasmodial activity against ring stage Plasmodium falciparum 3D7 infected in human erythrocytes assessed as inhibition of parasite growth at 100 uM pretreated with compound followed by parasite infection by SYBR Green I dye based fluorescence assay; type: functional, organism-based; details: Erythrocyte
Plasmodium knowlesi = assay: Antiplasmodial activity against Plasmodium knowlesi infected in human erythrocytes assessed as inhibition of parasite growth incubated for 72 hrs in presence of 1 uM pantothenate by SYBR Green I dye based fluorescence assay; type: functional, organism-based; details: Erythrocyte
[7] = Drug degradation in human liver microsomes after 60 mins; type: ADME, Microsome; details: read-out: Drug degradation
Method in brief: (§3)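 Degradation in mouse or human liver microsomes was followed over 60 min, with and without an NADPH-regenerating system.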

[8] = Metabolic stability in human liver microsomes assessed as half life at 1 uM in presence or absence of NADPH regenerating system by LC-MS analysis; type: ADME, Microsome
Method in brief: as §2

[9] = Apparent permeability of the compound across apical to basolateral side in human Caco-2 cells at 20 uM
[10] = Metabolic stability in mouse liver microsomes assessed as intrinsic clearance at 1 uM in presence or absence of NADPH regenerating system measured per mg protein by LC-MS analysis; type: ADME, Microsome; details: read-out: CLH
Method in brief: as §2

Plasmodium falciparum [11] = assay: Antiplasmodial activity against ring stage Plasmodium falciparum 3D7 infected in human erythrocytes assessed as inhibition of parasite growth incubated for 10 hrs by SYBR Green I dye based fluorescence assay; type: functional, organism-based; details: Erythrocyte
Method in brief: (§4)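 Triple-sorbitol-synchronized 3D7 ring-stage cultures at 0.5% parasitemia and 1% hematocrit were exposed to compound at ten concentrations at 37 °C in 96% N₂, 3% CO₂, 1% O₂. After 5, 10, 24 or 48 h, cells were washed three times and resuspended without compound. Total culture time 96 h, then SYBR Safe fluorescence. Three experiments in triplicate.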

[12] = Metabolic stability in human liver microsomes assessed as intrinsic clearance at 1 uM in presence of absence of NADPH regenerating system measured per mg protein by LC-MS analysis; type: ADME, Microsome; details: read-out: CLH
Method in brief: as §2

Plasmodium falciparum [13] = assay: Antiplasmodial activity against ring stage Plasmodium falciparum 3D7 infected in human erythrocytes assessed as inhibition of parasite growth incubated for 24 hrs by SYBR Green I dye based fluorescence assay; type: functional, organism-based; details: Erythrocyte
Method in brief: as §4

[14] = Drug concentration in BALB/c mouse plasma at 100 mg/kg/day, ip measured after 2 days; type: ADME, organism-based; details: whole blood, in the assay text read “whole blood” for “plasma”
Method in brief: (§5)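 Dosing was 100 mg/kg ip in P. berghei-infected female BALB/c mice, repeated at 24 h. 10 μL tail whole blood was sampled by microsampling device at 3 h, at ~24 h (before the second dose) and at 48 h. Samples were extracted with 80% acetonitrile using diazepam as internal standard and quantified by LC-MS MRM against a spiked-blood standard curve of 5 ng/mL-20 μg/mL. LLQ was 16 or 17 nM. Mean of five mice.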

Plasmodium falciparum [15] = assay: Antiplasmodial activity against ring stage Plasmodium falciparum 3D7 infected in human erythrocytes assessed as inhibition of parasite growth incubated for 96 hrs in presence of 100 uM pantothenate by SYBR Green I dye based fluorescence assay; type: functional, organism-based; details: 3D7, Erythrocyte
Method in brief: as §1

[16] = Drug concentration in BALB/c mouse plasma at 100 mg/kg/day, ip measured after 1 day; type: ADME, organism-based; details: whole blood, in the assay text read “whole blood” for “plasma”
Method in brief: as §5

Plasmodium berghei = assay: Antiplasmodial activity against Plasmodium berghei ANKA infected in BALB/c mouse model of malaria assessed as reduction in parasitemia at 100 mg/kg/day, ip for 2 days by Giemsa staining based flow cytometry analysis; type: functional, organism-based; details: time 2.0 day
Method in brief: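 Female BALB/c mice, 8-12 weeks, infected ip with 1 × 10⁵ P. berghei ANKA-infected erythrocytes. Once parasitemia reached 0.4-1.5% (5 mice per group), 100 mg/kg was given ip in 150 mM NaCl containing 20.9% v/v DMSO; second dose at 24 h. Daily tail-bleed parasitemia was read by Giemsa-stained thin smear or by flow cytometry (JC-1, Hoechst 33342, anti-CD45/CD71/TER119).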

Plasmodium falciparum [17] = assay: Antiplasmodial activity against ring stage Plasmodium falciparum 3D7 infected in human erythrocytes assessed as inhibition of parasite growth incubated for 48 hrs by SYBR Green I dye based fluorescence assay; type: functional, organism-based; details: Erythrocyte
Method in brief: as §4

[18] = Drug degradation in mouse liver microsomes after 60 mins; type: ADME, Microsome; details: read-out: Drug degradation
Method in brief: as §3

[19] = Drug concentration in BALB/c mouse plasma at 100 mg/kg/day, ip measured after 3 hrs; type: ADME, organism-based; details: whole blood, in the assay text read “whole blood” for “plasma”
Method in brief: as §5

Structure (SMILES)	proliferation at 100 µM [1] [%]	selectivity ratio at 1 µM [2]	IC50 (Plasmodium falciparum [3]) [µM]	proliferation at 200 µM [4] [%]	other results
CCCCCc1nnc(CNC(=O)[C@H](O)C(C)(C)CO)[nH]1	84	> 5	40	71	
CC(C)(CO)[C@@H](O)C(=O)NCc1cc(CCc2ccccc2)no1	102	> 18	11	113	
CCCCCc1nnc(CNC(=O)[C@H](O)C(C)(C)CO)o1	108	> 2.8	71	91	
CCCCCc1noc(CNC(=O)[C@H](O)C(C)(C)CO)n1	91	> 37	5.3	90	
CCCCCn1cc(CNC(=O)[C@H](O)C(C)(C)CO)nn1	88	> 3500	0.056	77	half-life at 1 µM [5]: > 4.25 h; Activity (Plasmodium falciparum [6]): inactive; IC50 (Plasmodium knowlesi): 0.028 µM; metabolised at 1 h [7]: < 15%; half-life at 1 µM [8]: > 4.25 h; Papp A→B at 20 µM [9]: 13 ×10⁻⁶ cm/s; microsomal CLint at 1 µM [10]: < 7 µL/min/mg; Activity (Plasmodium falciparum [11]): inactive; microsomal CLint at 1 µM [12]: < 7 µL/min/mg; Activity (Plasmodium falciparum [13]): Active; concentration at 48 h [14]: < 16 nM; IC50 (Plasmodium falciparum [15]): > 0.25 µM; concentration at 24 h [16]: < 16 nM; Activity (Plasmodium berghei): inactive; Activity (Plasmodium falciparum [17]): Active; metabolised at 1 h [18]: < 15%; concentration at 3 h [19]: 1100 nM
CCCCCc1ncc(CNC(=O)[C@H](O)C(C)(C)CO)o1	87	1.2	80	35	
CCCCCn1cc(CNC(=O)[C@H](O)C(C)(C)CO)cn1	102	> 5	34	85	
CCCCc1cc(CNC(=O)[C@H](O)C(C)(C)CO)no1	95	> 2700	0.072	74	
CCCCCc1nc(CNC(=O)[C@H](O)C(C)(C)CO)no1	111	> 110	1.8	100	IC50 (Plasmodium falciparum [15]): > 12 µM
CCCCCCc1cc(CNC(=O)[C@H](O)C(C)(C)CO)no1	78	> 830	0.24	60	
CCCCCc1cc(CCNC(=O)[C@H](O)C(C)(C)CO)on1	97	> 41	4.8	95	
CCN(CC)CCCC(C)Nc1ccnc2cc(Cl)ccc12 (stereo unspecified)					Activity (Plasmodium falciparum [6]): inactive
CC(C)(CO)[C@@H](O)C(=O)NCc1cc(CCc2ccccc2)on1	94	> 33	5.9	95	
CCCCCc1cc(CNC(=O)[C@H](O)C(C)(C)CO)n[nH]1	88	> 27	7.4	89	
CCCCCn1cnc(CNC(=O)[C@H](O)C(C)(C)CO)c1	91	> 14	14	103	
NNC(=O)N1C(=O)c2cc(S(=O)(=O)[O-])cc3c(N)c(S(=O)(=O)[O-])cc(c23)C1=O.[Li+].[Li+] [LUCIFER YELLOW]					Papp A→B at 20 µM [9]: < 1 ×10⁻⁶ cm/s
CCCCCc1cc(CNC(=O)[C@H](O)C(C)(C)CO)on1	100	> 310	0.63	88	IC50 (Plasmodium falciparum [15]): > 12 µM
CCCCCc1cnc(CNC(=O)[C@H](O)C(C)(C)CO)o1	98	> 8.6	23	82	
CCCCCCc1cc(CNC(=O)[C@H](O)C(C)(C)CO)on1	97	> 90	2.2	87	
CCCCCc1nnc(CNC(=O)[C@H](O)C(C)(C)CO)s1	90	> 200	0.96	88	IC50 (Plasmodium falciparum [15]): 26 µM
CCCCCn1cnc(CNC(=O)[C@H](O)C(C)(C)CO)n1	101		> 100	106	
CCCCCCn1cc(CNC(=O)[C@H](O)C(C)(C)CO)nn1			0.055		
CCCCCn1ncc(CNC(=O)[C@H](O)C(C)(C)CO)n1	97	> 7.1	28	103	
CC(C)NCC(O)COc1cccc2ccccc12 (stereo unspecified) [PROPRANOLOL]					Papp A→B at 20 µM [9]: 49 ×10⁻⁶ cm/s
CCCCCc1ccc(CNC(=O)[C@H](O)C(C)(C)CO)s1	58	35	2.8	16	
CCCCc1cc(CNC(=O)[C@H](O)C(C)(C)CO)on1	97	> 1000	0.19	101	
